This is an account of results in ChEMBL document CHEMBL1134951, “Substituted uracil derivatives as potent inhibitors of poly(ADP-ribose)polymerase-1 (PARP-1)” (Bioorg Med Chem Lett, 2002).

The structures appear in SMILES notation. In brackets after ≈: the same amount, converted by molar mass. Several values for one entry are separate records, joined by “and”; a condition that tells them apart may be missing. Equal values may be shown once.

Data set [1] concerns the target T1, Poly [ADP-ribose] polymerase 1 (Homo sapiens, UniProt P09874). Briefly: Inhibitory activity against human recombinant PARP-1.
The subject of data set [2] is Rattus norvegicus. Briefly: Volume at steady state distribution by administering the compound intravenously at a dose of 1 mg/kg in male wistar rat was determined. Format: ADME, organism-based. More on the design: dose 1 mg/kg, route intravenous. Particulars: in vivo, iv.
The nature of data set [3]: Area under the curve was determined by administering the compound at a dose of 1 mg/kg intravenously in male wistar rat. It is filed as ADME, organism-based. Also on record: dose 1 mg/kg, route intravenous. Particulars: in vivo, iv.
Data set [4] in a line: Half life was determined by administering the compound intravenously at a dose of 1 mg/kg in male wistar rat. Format: ADME, organism-based. More on the design: dose 1 mg/kg, route intravenous. Particulars: in vivo, iv.
The nature of data set [5]: Clearance was determined by administering the compound intravenously at a dose of 1 mg/kg in male wistar rat. It is filed as ADME, organism-based. Also on record: dose 1 mg/kg, route intravenous. Particulars: in vivo, iv.
In data set [6] the target is T1, Poly [ADP-ribose] polymerase 1. Briefly: Concentration required to inhibit human recombinant Poly (ADP-ribose) polymerase 1 was determined using dose-response inhibition. In outline:
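Purified recombinant human PARP-1 from a baculovirus (Bac-To-Bac) expression system. It ran 10 min at rt and was stopped with ice-cold 10% TCA. Precipitate was filtered, washed with ethanol and dried, then counted by scintillation. Read-out: IC50.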

The nature of data set [7]: Solubility in phosphate buffered saline (1% DMSO) at pH 6.5 (24 hr equilibration). It is filed as physicochemical. Particulars: buffer.

The term IC50 denotes the concentration that inhibits the measured activity by half. As a reminder, the Vss is the apparent volume that relates the amount in the body to the concentration in plasma or blood. Lower therefore signals confinement near the circulation. Broadly, the AUC is concentration integrated over time. A higher AUC goes with high exposure. For orientation: half-life means how long it takes for the measured level to halve. A high value points to slow loss. What is called clearance is a measure of how efficiently the substance is removed, as volume per time. As a reminder, the Solubility is the concentration that dissolves in the medium under given conditions. Read a high Solubility as much dissolved substance.

T1 sequence (P09874 whole entry): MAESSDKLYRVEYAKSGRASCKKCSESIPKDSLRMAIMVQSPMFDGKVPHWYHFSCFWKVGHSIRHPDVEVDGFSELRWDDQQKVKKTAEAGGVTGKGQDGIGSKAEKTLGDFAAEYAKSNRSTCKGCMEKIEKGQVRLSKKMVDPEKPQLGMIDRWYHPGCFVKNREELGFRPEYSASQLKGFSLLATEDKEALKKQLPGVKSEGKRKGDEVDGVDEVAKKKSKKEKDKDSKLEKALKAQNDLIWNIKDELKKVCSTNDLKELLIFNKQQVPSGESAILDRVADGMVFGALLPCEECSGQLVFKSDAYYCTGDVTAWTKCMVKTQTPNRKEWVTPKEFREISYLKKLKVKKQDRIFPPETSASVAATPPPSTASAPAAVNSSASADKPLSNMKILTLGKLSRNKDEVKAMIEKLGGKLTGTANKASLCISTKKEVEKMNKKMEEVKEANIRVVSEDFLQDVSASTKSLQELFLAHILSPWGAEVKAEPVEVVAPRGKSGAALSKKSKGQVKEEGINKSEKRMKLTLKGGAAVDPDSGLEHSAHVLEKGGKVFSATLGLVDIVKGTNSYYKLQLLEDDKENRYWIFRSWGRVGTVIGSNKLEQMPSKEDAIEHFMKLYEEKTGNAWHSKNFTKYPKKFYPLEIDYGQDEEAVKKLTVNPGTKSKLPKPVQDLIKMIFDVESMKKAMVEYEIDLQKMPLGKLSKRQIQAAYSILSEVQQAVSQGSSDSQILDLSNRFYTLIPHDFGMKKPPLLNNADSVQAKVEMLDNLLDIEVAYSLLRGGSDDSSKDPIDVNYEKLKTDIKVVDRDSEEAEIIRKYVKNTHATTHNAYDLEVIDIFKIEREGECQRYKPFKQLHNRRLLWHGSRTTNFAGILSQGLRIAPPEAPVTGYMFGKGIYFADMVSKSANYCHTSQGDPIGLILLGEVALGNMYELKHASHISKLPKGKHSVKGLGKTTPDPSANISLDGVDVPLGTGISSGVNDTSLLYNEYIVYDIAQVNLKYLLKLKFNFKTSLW

Regarding `O=C(CCn1c2c(c(=O)[nH]c1=O)CCCCC2)NCC(=O)N1CCN(c2ncccn2)CC1`, in data set [1], the IC50 came out at 0.9 µM.
Consider `O=C(Cn1c2c(c(=O)[nH]c1=O)CSCC2)NCCC(=O)N1CCN(c2ncccn2)CC1`, for which the IC50 in data set [1] came out at 0.06 µM.
Same read-out and setting: then `O=C(CCn1c2c(c(=O)[nH]c1=O)CCCC2)NCC(=O)c1ccc(Br)cc1`, with 0.08 µM; and `O=C(CCn1c2c(c(=O)[nH]c1=O)CCCC2)NCC(=O)c1ccccc1`, with 0.45 µM.
Compound `O=C(CCn1c2c(c(=O)[nH]c1=O)CSCC2)NCC(=O)N1CCN(c2cc(C(F)(F)F)ccn2)CC1` yielded a volume of distribution (Vss) in data set [2] of 0.42 L/kg. Also, in data set [3], the AUC was found to be 450 ng·h/mL. The compound further showed a half-life in data set [4] of 18 min. Moreover, the clearance in data set [5] is 36.8 mL/min/kg. Moreover, the IC50 in data set [1] was found to be 0.02 µM.
As to `COc1ccc(C(=O)CNC(=O)CCn2c3c(c(=O)[nH]c2=O)CCCC3)cc1`, the IC50 in data set [1] amounted to 0.3 µM.
Turning to `O=C(CCn1c2c(c(=O)[nH]c1=O)CSCC2)NCC(=O)c1ccc(OC(F)F)cc1`, in data set [1], the IC50 was found to be 0.03 µM.
Regarding `O=C(CCn1c2c(c(=O)[nH]c1=O)CSCC2)NCC(=O)N1CCN(c2ncncn2)CC1`, the IC50 in data set [1] stood at 0.05 µM.
`O=C(CCCCCn1c2c(c(=O)[nH]c1=O)CSCC2)NCC(=O)N1CCN(c2ncccn2)CC1`: the IC50 in data set [1] came out at 0.25 µM.
Take `O=C(CCn1c2c(c(=O)[nH]c1=O)CSCC2)NCC(=O)N1CCN(c2ccccn2)CC1`: in data set [2], the Vss is 1.19 L/kg. Besides, in data set [3], the AUC turned out to be 320 ng·h/mL. The same compound gave a half-life in data set [4] of 72 min. In data set [5], this compound gave a clearance of 51.8 mL/min/kg. In data set [1], the IC50 amounted to 0.035 µM.
Consider `O=C(CCn1c2c(c(=O)[nH]c1=O)CSCC2)NCC(=O)N1CCN(c2ncccn2)CC1`, for which the Vss in data set [2] came to 0.31 L/kg. For the same compound, the AUC in data set [3] was determined as 520 ng·h/mL. This compound showed a half-life in data set [4] of 12 min. The clearance in data set [5] is 33.5 mL/min/kg.
As for `O=C(Cn1c2c(c(=O)[nH]c1=O)CSCC2)NCC(=O)N1CCN(c2ncccn2)CC1`, the IC50 in data set [1] turned out to be 0.15 µM.
Turning to `O=C(CCn1c2c(c(=O)[nH]c1=O)CSCC2)NCC(=O)c1ccc(-c2cncnc2)cc1`, in data set [1], the IC50 came out at 0.025 µM.
Take `O=C(CCn1c2c(c(=O)[nH]c1=O)CCCC2)NCC(=O)N1CCN(c2ncccn2)CC1`: the IC50 in data set [1] came out at 0.09 µM.
Turning to `CC(CC(=O)NCC(=O)c1ccc2ccccc2c1)n1c2c(c(=O)[nH]c1=O)CCCC2` (stereo not given), the IC50 in data set [1] is more than 5 µM.
Regarding `O=C(CCn1c2c(c(=O)[nH]c1=O)CSCC2)NCC(=O)N1CCN(c2ccccc2)CC1`, the distribution volume (Vss) in data set [2] turned out to be 1.39 L/kg. In addition, the AUC in data set [3] came out at 230 ng·h/mL. In addition, in data set [6], the IC50 came out at 0.03 µM. Moreover, the concentration in solution in data set [7] (Solubility) came to 330 µg/mL (≈ 721 µM). For the same compound, the half-life in data set [4] was 24 min. The clearance in data set [5] was 72.2 mL/min/kg.
On to `O=C(CCn1c2c(c(=O)[nH]c1=O)CSCC2)NCC(=O)c1ccc(Oc2ccccc2)cc1`, for which the IC50 in data set [1] amounted to 0.03 µM.
On the same count and under the same terms, then `COc1ccc(C(=O)CNC(=O)CCn2c3c(c(=O)[nH]c2=O)CSCC3)cc1`, with 0.025 µM.
The same measure, in the same setting: then `O=C(CCn1c2c(c(=O)[nH]c1=O)CSCC2)NCC(=O)N1CCN(c2ccncc2)CC1`, with 0.04 µM; and `O=C(CCn1c2c(c(=O)[nH]c1=O)CC=CCC2)NCC(=O)N1CCN(c2ncccn2)CC1`, with 0.9 µM; and `COc1ccc(-c2ccc(C(=O)CNC(=O)CCn3c4c(c(=O)[nH]c3=O)CSCC4)cc2)cc1`, with 0.015 µM.
In the case of `O=C(CCn1c2c(c(=O)[nH]c1=O)CSCC2)NCC(=O)c1ccc(-c2ccccc2)cc1`, in data set [1], the IC50 was 0.02 µM.
The same measure, in the same setting: for `O=C(CCn1c2c(c(=O)[nH]c1=O)CSCC2)NCC(=O)c1ccc(Cl)cc1` the value was 0.06 µM.
In data set [2], `COc1ccc(N2CCN(C(=O)CNC(=O)CCn3c4c(c(=O)[nH]c3=O)CSCC4)CC2)cc1` returned a Vss of 1.01 L/kg. The same compound had an AUC in data set [3] of 160 ng·h/mL. The same compound showed a half-life in data set [4] of 12 min. The same compound yielded a clearance in data set [5] of more than 75 mL/min/kg. Moreover, in data set [1], the IC50 is 0.02 µM and 0.025 µM.
In the case of `Nc1cccnc1N1CCN(C(=O)CNC(=O)CCn2c3c(c(=O)[nH]c2=O)CSCC3)CC1`, in data set [1], the IC50 came to 0.07 µM.
With `O=C(CCn1c2c(c(=O)[nH]c1=O)CSCC2)NCC(=O)c1ccc(Br)cc1`, the IC50 in data set [1] is 0.015 µM.
As for `O=C(CCn1c2c(c(=O)[nH]c1=O)CSCC2)NCC(=O)c1ccc(-c2ccncc2)cc1`, the IC50 in data set [1] is 0.015 µM.
The same measure, in the same setting: for `Nc1cccc(-c2ccc(C(=O)CNC(=O)CCn3c4c(c(=O)[nH]c3=O)CSCC4)cc2)c1` the value was 0.02 µM.
As to `O=C(CCn1c2c(c(=O)[nH]c1=O)CSCC2)NCC(=O)N1CCN(c2ncccc2C(F)(F)F)CC1`, the AUC in data set [3] was determined as 230 ng·h/mL. In data set [5], this compound showed a clearance of 71.7 mL/min/kg. Besides, the concentration for half-maximal inhibition (IC50) in data set [1] was 0.04 µM.
On to `O=C(CCn1c2c(c(=O)[nH]c1=O)CSCC2)NCC(=O)c1ccc(OC(=O)c2ccccc2)cc1`, for which, in data set [1], the IC50 was 0.03 µM.
The same measure, in the same setting: for `O=C(CCn1c2c(c(=O)[nH]c1=O)CSCC2)NCC(=O)c1ccc(N2CCCC2)cc1` the value was 0.012 µM; for `O=C(CCn1c2c(c(=O)[nH]c1=O)CSCC2)NCC(=O)c1cccc(-c2ccccc2)c1`, 0.07 µM; for `CN(CC(=O)c1ccc2ccccc2c1)C(=O)CCn1c2c(c(=O)[nH]c1=O)CCCC2`, 0.4 µM.
In the case of `O=C(CCn1c2c(c(=O)[nH]c1=O)CSCC2)NCC(=O)c1cccc(Br)c1`, the IC50 in data set [1] was 0.07 µM.
Same read-out and setting: for `O=C(CCn1c2c(c(=O)[nH]c1=O)CSCC2)NCC(=O)N1CCN(c2cccnn2)CC1` the value was 0.02 µM.
As for `O=C(CCn1c2c(c(=O)[nH]c1=O)CCCC2)NCC(=O)c1ccc2ccccc2c1`, the Vss in data set [2] was 0.5 L/kg. This compound registered an AUC in data set [3] of 600 ng·h/mL. The half-life in data set [4] is 42 min. The compound further gave a clearance in data set [5] of 28.3 mL/min/kg.
Consider `C=CCCc1c(CC=C)c(=O)[nH]c(=O)n1CCC(=O)NCC(=O)N1CCN(c2ncccn2)CC1`, for which, in data set [1], the IC50 is more than 5 µM.
Consider `O=C(CCn1c2c(c(=O)[nH]c1=O)CSCC2)NCC(=O)c1ccc(-c2cccnn2)cc1`, for which the Vss in data set [2] was 0.27 L/kg. In data set [3], this compound had an AUC of 610 ng·h/mL. Moreover, in data set [4], the half-life is 18 min. Moreover, the clearance in data set [5] was 27.3 mL/min/kg. Further, the IC50 in data set [1] amounted to 0.025 µM.
For the compound `O=C(CCn1c2c(c(=O)[nH]c1=O)CSCC2)NCC(=O)c1ccc(-c2cccnc2)cc1`, the concentration for half-maximal inhibition (IC50) in data set [1] is 0.012 µM.
Still for that read-out and setting: for `O=C(CCn1c2c(c(=O)[nH]c1=O)COCC2)NCC(=O)N1CCN(c2ncccn2)CC1` the value was 0.8 µM.
On the same count and under the same terms, then `O=C(CCn1c2c(c(=O)[nH]c1=O)CCCC2)NCC(=O)N1CCN(c2ccccc2)CC1`, with 0.2 µM.
